From ChEMBL document CHEMBL1131165, “Inhibitors of acyl-CoA:cholesterol O-acyltransferase. 3. Discovery of a novel series of N-alkyl-N-[(fluorophenoxy)benzyl]-N'-arylureas with weak toxicological effects on adrenal glands” (J Med Chem, 1998)
The source made the active and inactive calls. The calls are words filed in the database; no cut-off is given here.

Columns and labels:
[1] = test system: Rattus norvegicus; test: Percent reduction in cholesterol levels in rats at <0.01 mg/kg; format: functional
Method in brief: (§1)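 In cholesterol-fed rats, compound was given orally either as a dietary admixture or by gavage in PEG400. Read-out is the percent reduction of plasma total cholesterol versus control at the dose indicated. Significance was assessed by unpaired, two-tailed Student's t-test.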

[2] = In vitro inhibitory activity against acetylated LDL-induced accumulation of cholesteryl esters in mouse peritoneal macrophages; format: functional
Method in brief: (§2)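 Mouse peritoneal macrophages were exposed to acetylated LDL, which induces accumulation of cholesteryl esters. Read-out is the IC50 (nM) for inhibiting that accumulation. Values given in parentheses are percent inhibition at the concentration indicated.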

[3] = In vitro inhibitory activity against acetylated LDL-induced accumulation of cholesteryl esters in mouse peritoneal macrophages at <10 nM concentration; format: functional; method in brief: as §2
[4] = test system: Rattus norvegicus; test: In vivo hypocholesterolemic activity in cholesterol-fed rats by oral administration in a cholesterol enriched diet; format: functional
Method in brief: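 Rats were fed a cholesterol-enriched diet, and compound was given orally as an admixture in that diet. Read-out is plasma total cholesterol against control, expressed as ED50 (the dose reducing it by 50%) or as percent reduction at the stated dose. Significance was tested by unpaired, two-tailed Student's t-test.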

[5] = molecular target: T1, O-acyltransferase (Oryctolagus cuniculus, UniProt G1SFD9); test: In vitro inhibition of acyl coenzyme A:cholesterol acyltransferase (ACAT) from rabbit intestinal microsomes
Method in brief: (§3)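 Enzyme source is microsomes from rabbit intestine. Read-out is the concentration giving 50% inhibition of ACAT activity (IC50, nM). Some IC50 values were estimated relative to the IC50 of a reference inhibitor tested on the same enzyme batch.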

[6] = test system: Rattus norvegicus; test: Percent reduction in cholesterol levels in rats at <0.1 mg/kg; format: functional; method in brief: as §1
[7] = test system: Rattus norvegicus; test: In vivo hypocholesterolemic activity in cholesterol-fed rats by oral administration by gavage in PEG400 as a vehicle; format: functional
Method in brief: (§4)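 Cholesterol-fed rats were dosed orally by gavage with PEG400 as vehicle. Plasma total cholesterol was compared with control and reported as ED50 (the dose reducing it by 50%) or as percent reduction at the dose given. Significance was tested by unpaired two-tailed Student's t-test.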

[8] = test system: Rattus norvegicus; test: Percent reduction in cholesterol levels in rats at 0.01 mg/kg; format: functional; method in brief: as §1
[9] = test system: Rattus norvegicus; test: Percent reduction in cholesterol levels in rats at >0.1 mg/kg; inactive; format: functional, organism-based; method in brief: as §1
[10] = test system: Rattus norvegicus; test: Percent reduction in cholesterol levels in rats at >0.1 mg/kg; format: functional; method in brief: as §1
[11] = test system: Rattus norvegicus; test: Percent reduction in cholesterol levels in rats at >1 mg/kg; format: functional; method in brief: as §1
[12] = Adrenal toxicity in rabbits at 5 mg/kg i.v., expressed as drug-induced necrosis; + indicates necrosis observed; format: organism-based, Oryctolagus cuniculus; parameters: dose 5 mg/kg, route intravenous; conditions: rabbit, in vivo, iv
Method in brief: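 Rabbits (n = 2) given a single 5 mg/kg iv dose as a solution in PEG400. Adrenal glands were examined for drug-induced necrosis of zona fasciculata cortical cells at 24 h after dosing. Each result is scored against controls as observed (+) or not observed (-).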

[13] = test system: Rattus norvegicus; test: Percent reduction in cholesterol levels in rats at 0.032 mg/kg; format: functional; method in brief: as §1
[14] = test system: Rattus norvegicus; test: Percent reduction in cholesterol levels in rats at <0.1 mg/kg; inactive; format: functional, organism-based; conditions: in the assay text read “>0.1 mg/kg” for “<0.1 mg/kg”; method in brief: as §1
[15] = test system: Rattus norvegicus; test: In vivo hypocholesterolemic activity in cholesterol-fed rats by oral administration of compound by gavage in PEG400 as a vehicle; inactive at >1; format: functional, organism-based; method in brief: as §4
[16] = test system: Rattus norvegicus; test: Percent reduction in cholesterol levels in rats at <1 mg/kg; format: functional; method in brief: as §1
[17] = molecular target: T1, O-acyltransferase; test: In vitro inhibitory activity against Acyl coenzyme A:cholesterol acyltransferase from rabbit intestinal microsomes; format: functional; method in brief: as §3

T1 sequence (G1SFD9 1-524): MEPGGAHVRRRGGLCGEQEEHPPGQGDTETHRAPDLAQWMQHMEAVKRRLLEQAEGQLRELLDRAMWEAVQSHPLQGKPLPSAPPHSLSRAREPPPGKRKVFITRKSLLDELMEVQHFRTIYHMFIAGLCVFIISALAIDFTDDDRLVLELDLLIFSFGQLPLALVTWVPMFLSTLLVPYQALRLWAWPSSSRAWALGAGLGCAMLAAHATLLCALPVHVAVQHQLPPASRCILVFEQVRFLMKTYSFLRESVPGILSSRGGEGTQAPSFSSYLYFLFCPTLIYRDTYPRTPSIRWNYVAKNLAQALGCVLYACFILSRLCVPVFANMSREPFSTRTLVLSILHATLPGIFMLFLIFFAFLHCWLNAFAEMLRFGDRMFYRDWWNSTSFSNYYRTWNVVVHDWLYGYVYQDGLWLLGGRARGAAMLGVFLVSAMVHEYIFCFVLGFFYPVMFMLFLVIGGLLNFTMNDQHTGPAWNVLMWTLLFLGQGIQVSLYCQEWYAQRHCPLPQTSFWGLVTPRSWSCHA

IC50 [2] [nM] | IC50 [5] [nM] | SMILES | ED50 [4] [mg/kg] | ED50 [7] [mg/kg] | other results
< 10 | 9.1 | CSc1cc(C)nc(SC)c1NC(=O)N(Cc1ccccc1)Cc1ccc(Oc2ccc(F)cc2)cc1 | < 0.01 |  | Reduction [1]: 58%; Inhibition [3]: 77%
14 | 10 | CSc1cc(C)nc(SC)c1NC(=O)N(Cc1ccccc1)Cc1ccc(Oc2ccc(Br)cc2)cc1 | 0.011 | < 0.1 | Reduction [6]: 54%
 | 29 | COc1ccc(CN(Cc2ccc(Oc3ccc(F)cc3)cc2)C(=O)Nc2c(SC)cc(C)nc2SC)cc1 | > 0.1 |  | Reduction [10]: 24%
110 | 19 | CSc1cc(C)nc(SC)c1NC(=O)N(Cc1ccc(Oc2ccc(F)cc2)cc1)[C@H](C)c1ccccc1 | 0.095 | 4.6 | 
6.1 | 16 | CSc1cc(C)nc(SC)c1NC(=O)N(CCc1ccccc1)Cc1ccc(Oc2ccc(F)cc2)cc1 | 0.016 | 2.7 | 
350 |  | CSc1cc(C)nc(SC)c1NC(=O)N(Cc1ccccc1)Cc1cccc(-c2cc[nH]n2)c1 |  |  | 
40 | 28 | CSc1cc(C)nc(SC)c1NC(=O)N(CCCc1ccccc1)Cc1ccc(Oc2ccc(F)cc2)cc1 | 0.025 |  | 
7400 |  | O=C(Nc1c(F)cc(F)cc1F)N(Cc1ccccc1)Cc1cccc(-c2cc[nH]n2)c1 |  |  | 
21 |  | CSc1cc(C)nc(SC)c1NC(=O)N(Cc1ccc(Oc2ccc(F)cc2)cc1)Cc1c(C)cccc1C |  |  | IC50 [17]: 26 nM
260 | 19 | CSc1cc(C)nc(SC)c1NC(=O)N(Cc1ccc(Oc2ccc(F)cc2)cc1)[C@@H](C)c1ccccc1 | > 0.1 |  | Reduction [9]: inactive

The next lines start with the molecule.

SMILES | IC50 [2] [nM] | IC50 [5] [nM] | ED50 [4] [mg/kg] | ED50 [7] [mg/kg] | other results
CSc1cc(C)nc(SC)c1NC(=O)N(Cc1ccc(Oc2ccc(F)cc2)cc1)C1CCOCC1 |  | 46 | < 0.1 |  | Reduction [6]: 58%
CSc1cc(C)nc(SC)c1NC(=O)N(Cc1ccc(Oc2ccc(F)cc2)cc1)C1CCCCC1 | < 10 | 23 | < 0.01 |  | Reduction [8]: 63%; Inhibition [3]: 61%
COc1nc(C)ccc1NC(=O)N(Cc1ccc(Oc2ccc(F)cc2)cc1)C1CCCCCC1 |  | 39 | > 0.1 |  | Reduction [9]: inactive
Cc1cc(S(C)(=O)=O)c(NC(=O)N(Cc2ccc(Oc3ccc(F)cc3)cc2)C2CCCCCC2)c(Cl)n1 | 350 | 30 | > 0.1 | > 1 | Reduction [10]: 46%; Reduction [11]: 34%
Cc1cc(C)c(NC(=O)N(Cc2ccc(Oc3ccc(F)cc3)cc2)C2CCCCCC2)c(C)n1 | 240 | 62 | 0.044 | 0.77 | 
CSc1cc(C)nc(SC)c1NC(=O)N(Cc1ccc(Oc2ccc(F)cc2)cc1)C1CCCCCC1 | 48 |  | 0.034 | 0.11 | Toxicity [12]: necrosis observed
COc1nc(C)cc(SC)c1NC(=O)N(Cc1ccc(Oc2ccc(F)cc2)cc1)C1CCCCCC1 | 13 | 29 | < 0.032 | 1.4 | Reduction [13]: 62%
CSc1cc(C)nc(S(C)(=O)=O)c1NC(=O)N(Cc1ccc(Oc2ccc(F)cc2)cc1)C1CCCCCC1 | 15 | 78 | > 0.1 |  | Reduction [14]: inactive
Cc1ccc(NC(=O)N(Cc2ccc(Oc3ccc(F)cc3)cc2)C2CCCCCC2)c(Cl)n1 |  | 19 | > 0.1 |  | 
Cc1cc(Cl)c(NC(=O)N(Cc2ccc(Oc3ccc(F)cc3)cc2)C2CCCCCC2)c(Cl)n1 |  | 14 | > 0.1 |  | Reduction [10]: 38%
COc1cc(C)nc(OC)c1NC(=O)N(Cc1ccc(Oc2ccc(F)cc2)cc1)C1CCCCCC1 | 350 | 33 | 0.032 | 4.5 | 
Cc1cc(C)c(NC(=O)N(Cc2ccc(Oc3ccc(F)cc3)cc2)C2CCCCCC2)c(C)c1 | 80 | 25 | 0.045 | 5.3 | 
CCOCCN(Cc1ccc(Oc2ccc(F)cc2)cc1)C(=O)Nc1c(SC)cc(C)nc1SC |  | 24 | > 0.1 |  | Reduction [10]: 26%
CSc1nc(C)cc(Cl)c1NC(=O)N(Cc1ccc(Oc2ccc(F)cc2)cc1)C1CCCCCC1 | 350 | 12 | < 0.1 | > 1 | Reduction [11]: 48%; Reduction [6]: 77%
CSc1nc(C)nc(SC)c1NC(=O)N(Cc1ccc(Oc2ccc(F)cc2)cc1)C1CCCCCC1 | 20 | 56 | 0.069 | 0.45 | Toxicity [12]: necrosis observed
CSc1cc(C)nc(SC)c1NC(=O)N(Cc1cccc(Oc2ccc(F)cc2)c1)C1CCCCCC1 | 2.9 | 73 | < 0.1 |  | 
CSc1cc(C)nc(SC)c1NC(=O)N(Cc1ccc(Oc2ccc(F)cc2)cc1)C(C)(C)c1ccccc1 | 52 | 24 |  |  | ED50 [15]: inactive
CSc1cc(C)nc(SC)c1NC(=O)N(Cc1ccc(Oc2ccc(Br)cc2)cc1)C1CCCCCC1 | < 10 | 28 | 0.02 |  | Inhibition [3]: 75%
CSc1cc(C)nc(C)c1NC(=O)N(Cc1ccc(Oc2ccc(F)cc2)cc1)C1CCCCCC1 | 35 | 90 |  | < 1 | Reduction [16]: 72%
Cc1cc(S(C)(=O)=O)c(NC(=O)N(Cc2ccc(Oc3ccc(F)cc3)cc2)C2CCCCCC2)c(S(C)(=O)=O)n1 | 215 | 45 | 0.068 | 0.63 | 
CSc1cc(C)nc(Cl)c1NC(=O)N(Cc1ccc(Oc2ccc(F)cc2)cc1)C1CCCCCC1 | 47 | 46 | 0.022 | 0.17 | Toxicity [12]: necrosis observed
